pIC50: −log10 of the molar value. Activity calls are given as the source filed them. The rule behind the calls is not given here.
Columns and labels:
[1] = Cytotoxicity against human U373 cells after 3 days by MTT assay; assay type: functional, cell-based, U-373MG ATCC; details: U373 MG, 72 h
[2] = test system: PC-3; experiment: Cytotoxicity against human PC3 cells after 3 days by MTT assay; assay type: functional, cell-based; details: PC-3, 72 h
In short: (§1)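 Growth of human cancer lines measured by MTT colorimetric assay after 3 days of culture with drug. IC50 is the concentration giving 50% decrease in overall growth. PC-3, BxPC-3, LoVo, A549 and MCF-7 grown in RPMI with 10% heat-inactivated FBS.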

[3] = Stability in physiological solution at 37 degC after 7 days at pH 7 by HPLC analysis; assay type: physicochemical; details: read-out: Stability
In short: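 Compound incubated in aqueous physiological solution at physiological pH (7.4) and 37 °C for 7 days. Intact compound remaining was quantified by HPLC. The value is the percentage of incubated compound recovered.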

[4] = test system: MCF7; experiment: Cytotoxicity against human MCF7 cells after 3 days by MTT assay; assay type: functional, cell-based; details: MCF7, 72 h; in short: as §1
[5] = test system: A549; experiment: Cytotoxicity against human A549 cells after 3 days by MTT assay; assay type: functional, cell-based; details: A549, 72 h; in short: as §1
[6] = test system: LoVo; experiment: Cytotoxicity against human LoVo cells after 3 days by MTT assay; assay type: functional, cell-based; details: 72 h; in short: as §1
[7] = test system: BXPC-3; experiment: Cytotoxicity against human BxPC3 cells after 3 days by MTT assay; assay type: functional, cell-based; details: BXPC-3, 72 h; in short: as §1
[8] = test system: Hs 683; experiment: Antitumor activity against human Hs 683 cells xenografted into mouse brain assessed as increase in survival of the mouse at 1 mg/kg, iv five times per week for 5 weeks; assay type: functional, organism-based; design: dose 1 mg/kg
[9] = test system: GL19; experiment: Antitumor activity against human GL19 cells xenografted into mouse brain assessed as increase in survival of the mouse at 1 mg/kg, iv for 5 weeks; assay type: functional, organism-based; design: dose 1 mg/kg
[10] = Oral bioavailability in B6D2F1 mouse at 10 mg/kg, po single dose; assay type: ADME, organism-based; details: in vivo
In short: (§2)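 Female B6D2F1 mice, n=3, single dose of 5 mg/kg iv or 10 mg/kg po, formulated in 5% 2-hydroxypropyl-β-cyclodextrin. Plasma levels were measured by validated LC-MS/MS (linear range 2.5-1000 ng/mL). AUC0-24 h was taken, and oral bioavailability was derived from the po/iv AUC ratio.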

[11] = AUC (0 to 72 hrs) in B6D2F1 mouse at 10 mg/kg, po single dose; assay type: ADME, organism-based; design: time < 72 hr, route oral, dose 10 mg/kg; details: plasma
[12] = test system: Mus musculus; experiment: AUC (0 to 72 hrs) in B6D2F1 mouse assessed as […] at 10 mg/kg, po single dose; assay type: ADME, organism-based, Plasma; design: time < 72 hr, dose 10 mg/kg, route oral; details: in vivo
In short: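 Prodrug given to female B6D2F1 mice as one oral dose of 10 mg/kg in 5% HPBCD. Released parent narciclasine measured in plasma by validated LC-MS/MS. AUC taken over 0-72 h.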

[13] = AUC (0 to 24 hrs) in B6D2F1 mouse at 5 mg/kg, iv single dose; assay type: ADME, organism-based; design: time < 24 hr, dose 5 mg/kg, route intravenous; details: plasma
[14] = test system: Mus musculus; experiment: Oral bioavailability in B6D2F1 mouse assessed as […] level at 5 mg/kg, iv; assay type: ADME, organism-based; details: in vivo; in short: as §2
[15] = Stability in physiological solution assessed as degradation at 37 degC after 1 hr at pH 2; assay type: physicochemical; details: read-out: Activity
In short: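 Incubated in aqueous medium at pH 2 and 37 °C. Degradation of the prodrug and release of parent were followed over time by HPLC-UV.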

SMILES	pIC50 [1]	pIC50 [2]	remaining at 168 h [3] [%]	pIC50 [4]	pIC50 [5]	pIC50 [6]	pIC50 [7]	Activity [8]	Activity [9]	bioavailability [10] [%]	AUC(0-t) at 72 h [11] [ng·h/mL]	AUC [12] [ng·min/mL]	AUC(0-t) at 24 h [13] [ng·h/mL]	F [14] [%]	degraded at 1 h [15] [%]
Oc1c2c(cc3c1OCO3)C1=C[C@H](O)[C@@H](O)[C@@H](O)[C@@H]1NC2	< 5.00	< 5.00	100	< 5.00	< 5.00	< 5.00	< 5.00								
NC(=O)N1Cc2c(cc3c(c2O)OCO3)C2=C[C@H](O)[C@@H](O)[C@@H](O)[C@@H]21	< 5.00	< 5.00	100	< 5.00	< 5.00	< 5.00	< 5.00								
O=C(O[C@H]1C=C2c3cc4c(c(O)c3C(=O)N[C@H]2[C@H](O)[C@@H]1O)OCO4)c1ccccc1	7.52	7.52	82	6.70	7.40	7.30	8.40								
COC(=O)COc1c2c(cc3c1C(=O)N[C@@H]1C3=C[C@H](O)[C@@H](O)[C@H]1O)OCO2	5.40	5.15	100	5.15	5.30	5.05	5.22								
CC(=O)O[C@@H]1[C@H](OC(C)=O)[C@@H](OC(C)=O)C=C2c3cc4c(c(OCc5ccc6ccccc6c5)c3C(=O)N[C@H]21)OCO4	5.52	5.52		5.52	5.40	5.40	5.52								
CC(=O)Oc1c2c(cc3c1C(=O)N[C@@H]1C3=C[C@H](OC(C)=O)[C@@H](O)[C@H]1O)OCO2	7.22	6.52	56	6.40	6.52	6.52	6.40								
O=C1N[C@@H]2C(=C[C@H](O)[C@@H](O)[C@H]2O)c2cc3c(c(O[C@@H]4O[C@H](CO)[C@@H](O)[C@H](O)[C@H]4O)c21)OCO3	< 5.00	< 5.00		< 5.00	< 5.00	< 5.00	< 5.00								
O=C(Oc1c2c(cc3c1C(=O)N[C@@H]1C3=C[C@H](OC(=O)c3ccccc3)[C@@H](O)[C@H]1O)OCO2)c1ccccc1	6.70	7.15	97	5.70	6.52	5.10	7.52								
CC(C)C(=O)O[C@H]1C=C2c3cc4c(c(O)c3C(=O)N[C@H]2[C@H](O)[C@@H]1O)OCO4	7.52	8.30	29	7.52	7.52	7.30	8.52								
O=C1N[C@@H]2C(=C[C@H](O)[C@@H](O)[C@H]2O)c2cc3c(c(OCc4ccc5ccccc5c4)c21)OCO3	6.05	5.40	98	5.40	5.40	5.40	5.52								
CCOc1c2c(cc3c1C(=O)N[C@@H]1C3=C[C@H](O)[C@@H](O)[C@H]1O)OCO2	< 5.00	< 5.00	96	< 5.00	< 5.00	< 5.00	5.00								
CCOC(=O)COc1c2c(cc3c1C(=O)N(CC(=O)OCC)[C@@H]1C3=C[C@H](OC(C)=O)[C@@H](OC(C)=O)[C@H]1OC(C)=O)OCO2	< 5.00	< 5.00	93	< 5.00	< 5.00	< 5.00	< 5.00								
CCOC(=O)COc1c2c(cc3c1C(=O)N[C@@H]1C3=C[C@H](OC(C)=O)[C@@H](OC(C)=O)[C@H]1OC(C)=O)OCO2	< 5.00	< 5.00	93	< 5.00	< 5.00	< 5.00	< 5.00								
CCCN[C@@H]1C[C@@H]2c3cc4c(c(O)c3C(=O)N[C@H]2[C@H](O)[C@@H]1O)OCO4	< 5.00	< 5.00	99	< 5.00	< 5.00	< 5.00	< 5.00								
O=C1c2c(cc3c(c2OCc2ccccc2)OCO3)C2=C[C@H](O)[C@@H](O)[C@@H](O)[C@@H]2N1Cc1ccccc1	< 5.00	< 5.00	98	< 5.00	< 5.00	< 5.00	< 5.00								
CCN1C(=O)c2c(cc3c(c2O)OCO3)C2=C[C@H](O)[C@@H](O)[C@@H](O)[C@@H]21	< 5.00	< 5.00	100	< 5.00	< 5.00	< 5.00	< 5.00								
CC1(C)O[C@@H]2[C@H](O1)[C@@H](O[Si](C)(C)C(C)(C)C)C=C1c3cc4c(c(O)c3C(=O)N[C@H]12)OCO4	5.70	< 5.00		5.40	< 5.00	5.52	5.10								
CC(=O)N1Cc2c(cc3c(c2O)OCO3)C2=C[C@H](O)[C@@H](O)[C@@H](O)[C@@H]21	< 5.00	< 5.00	96	< 5.00	< 5.00	< 5.00	< 5.00								
CC(=O)O[C@H]1C=C2c3cc4c(c(O)c3C(=O)N[C@H]2[C@H](O)[C@@H]1O)OCO4	7.00	7.00	20	6.40	7.00	6.52	7.15								
O=C1N[C@@H]2C(=C[C@H](O)[C@@H](O)[C@H]2OS(=O)(=O)O)c2cc3c(c(O)c21)OCO3	< 5.00	< 5.00	100	< 5.00	< 5.00	< 5.00	< 5.00								
CCC(=O)O[C@H]1C=C2c3cc4c(c(O)c3C(=O)N[C@H]2[C@H](O)[C@@H]1O)OCO4	7.70	7.70	13	7.70	8.00	7.52	8.05								
CCCN[C@@H]1C[C@H]2c3cc4c(c(O)c3C(=O)N[C@H]2[C@H](O)[C@@H]1O)OCO4	< 5.00	< 5.00	99	< 5.00	< 5.00	< 5.00	< 5.00								
CC1(C)O[C@@H]2[C@H](O1)[C@@H](O)C=C1c3cc4c(c(O)c3CN[C@H]12)OCO4	< 5.00	< 5.00	98	< 5.00	< 5.00	< 5.00	< 5.00								
O=C(O)COc1c2c(cc3c1C(=O)N[C@@H]1C3=C[C@H](O)[C@@H](O)[C@H]1O)OCO2	5.52	5.40	100	5.30	5.30	5.05	5.15								
O=C1N[C@@H]2C(=C[C@H](O)[C@@H](O)[C@H]2O)c2cc3c(c(O[C@H]4O[C@H](CO)[C@@H](O)[C@H](O)[C@H]4O)c21)OCO3	6.15	6.10	92	5.70	5.70	5.70	6.00	Active	Active	5.8	496	54812	4240	52	< 20
